The source made the active and inactive calls.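 How the source made its calls: active means cell viability under 70% at any tested concentration, a measure not printed in our tables; inactive means the rest.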
Each compound was assayed on HEp-2 viability, luminescence, cytotoxicity counter-screen (assay: host cell viability for RSV antiviral hits – HEp-2 cells, synthesized compounds, set 6, cytotoxicity control for RSV inhibitor project, dose response (AID 504509)).
Method in brief: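 Test system: HEp-2 cells without virus / Quantity: 10,595 cells/well / Medium: DMEM/F12 / Compound: eight 1:2 dilutions, 0.39–50 µM, 0.5% DMSO / Timing: 6 d at 37 °C / Measured by: ATP luminescence (CellTiter-Glo) / Measure: CC50 from % viability versus untreated-cell median / Replication: triplicate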

| SMILES | CC50 |
| --- | --- |
| COc1ccccc1CNC(=O)C1CCN(S(=O)(=O)c2ccccc2)CC1 | > 50 µM (inactive) |
| Cc1ccc(Cl)cc1NC(=O)[C@@H]1CCCN1S(=O)(=O)c1cccc2cccnc12 | 9.59 µM |
| COc1ccccc1NCC(=O)Nc1cc(S(=O)(=O)N2CCOCC2)ccc1N1CCOCC1 | > 50 µM (inactive) |
| Cc1ccc(Cl)c(NC(=O)[C@@H]2CCCN2S(=O)(=O)c2cccc3cccnc23)c1 | 9.83 µM |
| Cc1ccc(C(F)(F)F)cc1NC(=O)[C@@H]1CCCN1S(=O)(=O)c1cccc2cccnc12 | 6.92 µM |
| COc1ccccc1CNC(=O)[C@@H]1CCCN1S(=O)(=O)c1cccc2cccnc12 | > 50 µM (inactive) |
| COc1cccc(CNC(=O)C2CCN(S(=O)(=O)c3cccc4nonc34)CC2)c1 | > 50 µM (inactive) |
| Cc1ccc(C(C)(C)C)cc1NC(=O)[C@@H]1CCCN1S(=O)(=O)c1cccc2cccnc12 | 7.18 µM |
| COCCNC(=O)c1ccc(Cn2c(=O)c3ccccc3n(Cc3ccc(C)cc3)c2=O)cc1 | > 50 µM (inactive) |
| Cc1ccc(C(C)C)cc1NC(=O)[C@@H]1CCCN1S(=O)(=O)c1cccc2cccnc12 | 8.26 µM |
| COc1ccccc1CNC(=O)C1CCN(S(=O)(=O)c2cccc3nonc23)CC1 | > 50 µM (inactive) |
| COc1ccccc1CNC(=O)C1CCN(Cc2cccc3nonc23)CC1 | > 50 µM (inactive) |
| Cc1cccc(C)c1NC(=O)[C@@H]1CCCN1S(=O)(=O)c1cccc2cccnc12 | > 50 µM (inactive) |
| COc1ccccc1CNC(=O)C1CCN(S(=O)(=O)c2cccc3cccnc23)CC1 | > 50 µM (inactive) |
| O=C(O)C1CC=CCC1C(=O)Nc1ccc(S(=O)(=O)N2CCCc3ccccc32)cc1 (configuration not stated) | 33 µM |
| COCCCNC(=O)c1ccc(Cn2c(=O)c3ccccc3n(Cc3ccccc3)c2=O)cc1 | > 50 µM (inactive) |
| Cc1ccc(C)c(NC(=O)[C@@H]2CCCN2S(=O)(=O)c2cccc3cccnc23)c1 | 50.4 µM |

From PubChem BioAssay AID504509 (Southern Research Specialized Biocontainment Screening …, 2011)
